Screening data (PubChem BioAssay)
PolyA inh: blocks polyadenylation in yeast reporter cells | S. cerevisiae SKY197-pL101 polyadenylation reporter, beta-gal luminescence; efflux-impaired pdr1/pdr3 knockout yeast; score 100 = 6 SD above DMSO | activity score, % at 12 µM | 0.02% of 300,000 active | AID 1875;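 active = lowest replicate activity score at least 50, where 100 means six control SD above control mean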;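 note: yeast exposed to compound for 9 h at 30 °C; higher score means more reporter readthrough which indicates perturbed polyadenylation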
procasp3 activ: procaspase-3 (human) activation | activation, % at 8.5 µM | AID 463141 | recombinant procaspase-3 D3A, Ac-DEVD-pNA absorbance 405 nm | P42574 | 0.11% of 330,000 active;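 active = activation above the mean of all tested compounds plus 3 SD, cut at about 21% in these data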;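 note: 0% = DMSO alone and 100% = DMSO wells spiked with extra 5 µM PC-3 D3A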
Target sequence (P42574 whole entry D9A/D28A/D175A): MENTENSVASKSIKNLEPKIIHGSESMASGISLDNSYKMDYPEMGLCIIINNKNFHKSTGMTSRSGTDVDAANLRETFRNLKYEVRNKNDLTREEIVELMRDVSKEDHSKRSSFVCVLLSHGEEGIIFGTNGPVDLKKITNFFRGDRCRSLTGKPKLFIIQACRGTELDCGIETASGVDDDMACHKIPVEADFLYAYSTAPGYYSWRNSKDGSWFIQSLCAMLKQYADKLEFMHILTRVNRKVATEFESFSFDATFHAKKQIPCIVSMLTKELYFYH
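Evaluation: percent activation relative to control range; Material: Procaspase-3 D3A mutant, all three cleavage aspartates alanine; Compound: single dose, 8.5 µM nominal compound, 0.8% DMSO; Replication: one well per compound; Signal: absorbance at 405 nm, 0 and 120 min; Schedule: 1 h preincubation plus 2 h reaction at 25 °C.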
IMP-1 inh-1: inhibitors of Pseudomonas aeruginosa IMP-1 metallo-beta-lactamase. purified IMP-1, nitrocefin hydrolysis, epi-absorbance fluorescence. 0.45% of 290,000 active. inhibition, % at 5.6 µM;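 active = inhibition above the mean plus 3 SD of all compounds in the same screening run, cut at about 4.5% in these data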;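 note: 0% = IMP-1 with DMSO and 100% = DMSO wells lacking enzyme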
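Assay system: purified recombinant IMP-1 beta-lactamase. Input: IMP-1 0.2 nM before substrate addition. Buffer or medium: Zinc- and detergent-supplemented HEPES buffer, pH 7.1. Schedule: 25 °C, 15 min preincubation, 25 min reaction. Signal: Epi-absorbance fluorescence, 480 nm excitation, 530 nm emission. Evaluation: percent inhibition from optical density relative to buffer-blank wells.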
procasp7 counter: counter-screen: procaspase-7 (human) activation; recombinant procaspase-7, Ac-DEVD-pNA absorbance 405 nm; D23A/D198A/D206A triple mutant, cannot self-cleave; scale: DMSO 0, 5 µM enzyme 100; activation, % at 8.5 µM; 0.093% of 330,000 active; AID 463210;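 active = percent activation above the screen-wide mean plus 3 SD, cut at about 25% in these data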
Target sequence (P55210 whole entry D23A/D198A/D206A): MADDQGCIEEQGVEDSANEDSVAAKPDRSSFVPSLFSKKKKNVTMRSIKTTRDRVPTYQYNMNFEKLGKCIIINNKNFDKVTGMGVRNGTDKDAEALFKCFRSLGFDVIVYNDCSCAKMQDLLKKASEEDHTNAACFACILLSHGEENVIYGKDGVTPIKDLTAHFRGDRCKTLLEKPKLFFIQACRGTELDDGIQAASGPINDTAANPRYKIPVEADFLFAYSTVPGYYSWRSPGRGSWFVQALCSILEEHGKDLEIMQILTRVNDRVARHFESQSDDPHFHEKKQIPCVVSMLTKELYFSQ
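Test system: Procaspase-7 triple mutant (PC-7 D3A). Also added: Ac-DEVD-pNA substrate, 400 µM as added. Schedule: 1 h enzyme–compound preincubation and 2 h substrate reaction, both 25 °C. Signal: p-Nitroaniline absorbance at 405 nm, read at 0 and 120 min. Control set: low DMSO alone, high DMSO plus 5 µM PC-7.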
Neddylation inh: cullin neddylation inhibition | P61081+Q13564 | TR-FRET cullin neddylation, biochemical | calls only at 25 µM | 0.58% of 360,000 active | AID 651699; in the data active = inhibition above about 36%
VIM-2 inh: inhibitors of Pseudomonas aeruginosa VIM-2 metallo-beta-lactamase. purified VIM-2, nitrocefin hydrolysis, epi-absorbance fluorescence. inhibition, % at 5.6 µM. 0.89% of 290,000 active;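 active = inhibition above the mean of all tested compounds plus 3 SD, cutoff set per screening run, cut at about 7.5% in these data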;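 note: red hydrolysis product quenches plate fluorescence so inhibitors raise well fluorescence; 0% = enzyme with DMSO and 100% = DMSO without enzyme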
IMP-1 inh-2: IMP-1 inhibition, counter-screen for VIM-2 inhibitors. purified IMP-1, nitrocefin hydrolysis, epi-absorbance fluorescence. 1,300 tested, under 10 active. shares compounds with VIM-2 inh. inhibition, % at 5.6 µM; call rule not given here;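 note: 0% = enzyme with vehicle and 100% = vehicle without enzyme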
VIM-2 FRET ctr: VIM-2 FRET inhibition, artifact counter-screen | shares compounds with VIM-2 inh | purified VIM-2, CCF2 FRET substrate hydrolysis | inhibition, % at 5.6 µM | 23% of 1,300 active;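 active = inhibition above the mean of all tested compounds plus 3 SD, cut at about 19% in these data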;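 note: 0% = VIM-2 plus DMSO and 100% = no enzyme wells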
TEM-1 inh: TEM-1 inhibition, counter-screen for VIM-2 inhibitors. shares compounds with VIM-2 inh. Purified TEM-1, nitrocefin hydrolysis, epi-absorbance fluorescence. inhibition, % at 5.6 µM. 3% of 1,300 active;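 active = inhibition above that campaign's mean inhibition plus 3 SD, cut at about 0.46% in these data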;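 note: 0% = TEM-1 with DMSO and 100% = TEM-1 with 100 µM potassium clavulanate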
VIM-2 confirm 2: confirmation of P. aeruginosa VIM-2 metallo-beta-lactamase inhibitors; shares compounds with VIM-2 inh; purified VIM-2, nitrocefin hydrolysis, epi-absorbance; inhibition, % at 5.6 µM; 96% of 1,300 active; AID 2187;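 active = inhibition of the VIM-2 beta-lactamase enzyme above about 11% from the earlier first-round screen, limit read from the data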;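 note: 0% = VIM-2 with DMSO and 100% = buffer wells without enzyme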
Numbers without * were called inactive; i = inactive; . = no result shown. Sampled rows, rich in hits. Any-hit rate of the full collection: about 1.7%.

SMILES	PolyA inh	procasp3 activ	IMP-1 inh-1	procasp7 counter	Neddylation inh	VIM-2 inh	IMP-1 inh-2	VIM-2 FRET ctr	TEM-1 inh	VIM-2 confirm 2
COc1cccc(-c2nnc3sc(-c4ccccn4)nn23)c1	-6.7	-3.2	-2.6	-7.1	i	14.9*	-3.9	-1.9	-7.4	23.3*
CCN1CCN(CCCNC(=O)CCCn2nc(C)c3sc4ccccc4c3c2=O)CC1	25.1	2.2	-0.9	-1.5	i	13.2*	-3.6	4.2	-6.1	16.0*
Cc1cc(=O)oc2c(C)c(OC(C)C(=O)NC(Cc3c[nH]c4ccc(O)cc34)C(=O)O)ccc12 (stereo unspecified)	25.6	11.5	-2.6	1.9	i	0.4	.	.	.	.
Cc1ccc(CNC(=O)c2ccc3c(=O)c(O)c(-c4ccc(C)cc4)[nH]c3c2)cc1	-0.1	9.6	.	13.0	i	.	.	.	.	.
COc1ccc(C(=O)OCC(=O)NC2CCCC2)c(OC)c1	16.7	-0.1	-2.4	4.6	i	-0.7	.	.	.	.
O=C(Nc1ccccc1)c1ccccc1OS(=O)(=O)c1ccccc1	4.8	6.7	-3.5	-10.7	i	-0.8	.	.	.	.
O=C(Cc1c(O)c2ccccc2[nH]c1=O)NC1CCCCCC1	21.4	-0.9	-1.8	-4.2	i	-0.7	.	.	.	.
COc1ccc(Cl)c2c1[nH]c1nc(SCc3ccccn3)nnc12	18.0	3.0	1.3	5.7	i	13.4*	-2.9	2.2	-8.2	21.5*
COc1ccccc1NC(=O)CSc1nc2c(sc3ccccc32)c(=O)n1CCN(C)C	5.1	-20.4	-0.6	-20.2	i	3.3	.	.	.	.
CC(=O)N1CCN(c2ccc(Nc3ncnc4c3oc3ccccc34)cc2)CC1	0.4	0.9	1.6	0.9	i	69.5*	-3.0	0.0	-2.9	82.3*
CC(C)C(NS(=O)(=O)c1ccc2c3c(cccc13)C(=O)N2)C(=O)O (stereo unspecified)	-1.1	0.0	-2.9	2.2	.	-2.6	.	.	.	.
Cn1c(=O)[nH]c(=O)c2c1nc(NCCCn1ccnc1)n2CCOc1ccccc1	3.6	-0.4	0.3	7.6	i	20.6*	-3.0	-5.0	-5.5	33.4*
Cn1cc(Cl)c(-c2n[nH]c(=S)n2-c2ccccc2)n1	33.4	-1.5	-3.1	1.6	i	14.0*	-3.6	41.5*	-6.6	25.3*
O=C(NCCCN1CCCCCC1)c1ccc2c(Cl)c3c(nc2c1)CCCC3	0.6	8.9	-3.6	6.5	i	0.5	.	.	.	.
COC(=O)c1oc2nc(C)cc(C)c2c1N	5.3	5.3	3.5	-0.3	.	15.3*	-3.0	-0.1	-5.6	14.1*
CN1CCN(C(=O)CCCN2C(=O)/C(=C/c3ccc(Cl)cc3)SC2=S)CC1	.	-7.1	.	-18.6	i	.	.	.	.	.
CCCN(CCC)CCCNc1ccc2nnc(-c3ccc(F)cc3)n2n1	3.6	-3.5	-3.3	5.0	i	18.4*	-2.9	-0.2	-5.6	21.7*
O=C(O)c1cccc(NC(=S)N/N=C/c2cccc(O)c2)c1	10.3	-4.0	-3.4	-11.5	i	32.2*	-4.9	27.9*	-8.9	16.5*
CN(CC(=O)Nc1ccc(F)cc1)C(=O)CSc1nncs1	12.1	3.4	-0.5	1.8	i	-1.9	.	.	.	.
CC(=C/c1ccccc1)/C=N/n1c(C)n[nH]c1=S	-12.3	-2.5	-1.9	-2.6	i	33.0*	-2.5	61.5*	-8.0	42.1*
CN(CC(=O)Nc1ccccc1Br)C(=O)CCC1CCCC1	-7.3	3.6	-1.5	14.7	i	-1.1	.	.	.	.
CCOC(=O)CSc1ccc2nnc(-c3ccccc3)n2n1	3.9	2.1	-2.7	-0.2	.	-1.3	.	.	.	.
O=C(Oc1ccc(N(Cc2cccs2)C2=NS(=O)(=O)c3ccccc32)cc1)c1ccccc1F	2.3	5.8	-3.5	-4.1	i	-8.2	.	.	.	.
OCCCc1n[nH]c(=S)n1-c1ccccc1	2.2	-0.3	-1.9	-3.7	i	23.2*	-3.3	37.8*	-6.9	27.4*
Cc1ccc2nc(SCC(=O)c3ccc(Cl)s3)[nH]c2c1	-8.0	-8.8	-1.1	4.7	i	-4.4	.	.	.	.
SMILES	PolyA inh	procasp3 activ	IMP-1 inh-1	procasp7 counter	Neddylation inh	VIM-2 inh	IMP-1 inh-2	VIM-2 FRET ctr	TEM-1 inh	VIM-2 confirm 2
COc1cc(NC(=O)c2cccnc2Sc2ccc(C)c(C)c2)cc(OC)c1OC	1.3	3.0	-2.5	-3.7	i	-1.9	.	.	.	.
Cc1nc(NCCCn2ccnc2)c2ccccc2n1	-5.6	-25.3	-1.5	9.4	i	19.9*	-3.7	-1.2	-6.1	35.4*
CC1CCN(CC(=O)n2c3c(c4ccccc42)CCCC3)CC1	-11.9	6.2	0.4	-3.5	i	18.4*	-3.0	8.8	-6.3	6.0
COc1ccc(-c2csc(N(CCCN3CCOCC3)C(=O)CCl)n2)cc1	28.7	1.3	-2.8	-12.2	i	-0.6	.	.	.	.
O=c1[nH]c2cc3c(cc2cc1CN(CC1CCCO1)S(=O)(=O)c1ccccc1)OCCO3 (stereo unspecified)	-20.4	-0.4	0.9	6.4	i	-0.2	.	.	.	.
COc1ccc(CCNC(=O)c2cc3c(=O)n4ccccc4nc3n(CCCN3CCOCC3)c2=N)cc1OC	-0.7	-9.7	0.1	-11.6	i	14.8*	-2.9	-9.2	-3.6	20.9*
CCN(CC(=O)Nc1ccc(NC(C)=O)cc1)C(=O)C12CC3CC(CC(Cl)(C3)C1)C2	24.1	3.5	-1.4	-7.9	i	-2.1	.	.	.	.
O=C(O)c1ncsc1-c1ccccc1	-5.8	-8.4	-2.6	-13.5	i	13.4*	-2.3	23.9*	-0.8	16.1*
c1ccc2c(c1)oc1c(Nc3ccc(CN4CCOCC4)cc3)ncnc12	-11.2	-7.6	-0.6	7.0	i	14.7*	-2.9	-1.2	-7.2	24.9*
Clc1ccc(CON/C=N/c2ncnc3sccc23)cc1	-9.6	3.2	-2.0	12.6	i	-8.7	.	.	.	.
Cc1ccccc1C(=O)NC(=S)Nc1ccccc1N1CCCC1	-25.8	1.9	-4.2	-3.4	i	15.1*	-3.0	9.0	-7.6	4.8
Cc1ccc(C(=O)COc2nc(C)cc(C)c2C#N)cc1	1.8	3.7	-2.9	-9.5	i	-1.0	.	.	.	.
CCOc1ccccc1N(CC(=O)N1CCOCC1)S(=O)(=O)c1ccccc1	9.0	10.0	-3.1	-3.1	i	1.0	.	.	.	.
